Active and inactive are the calls of the source. The rule behind the calls is not given here.

The ΔTm is the shift of the melting midpoint relative to a reference. For orientation: IC50 means the midpoint of a concentration-inhibition curve. The inhibition is the relative decrease from the control value, in per cent.

Test [1] deals with T1, Pteridine reductase 1 (Leishmania major) (UniProt Q01782).
T1 sequence (whole entry): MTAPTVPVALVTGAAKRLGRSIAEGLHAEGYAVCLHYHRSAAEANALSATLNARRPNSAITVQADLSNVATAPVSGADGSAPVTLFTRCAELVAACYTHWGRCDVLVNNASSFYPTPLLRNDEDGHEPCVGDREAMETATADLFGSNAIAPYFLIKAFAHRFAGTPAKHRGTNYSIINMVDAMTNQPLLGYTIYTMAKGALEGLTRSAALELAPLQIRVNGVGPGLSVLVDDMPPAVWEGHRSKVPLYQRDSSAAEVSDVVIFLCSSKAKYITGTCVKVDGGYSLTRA
The test is described as follows: Binding affinity to Leishmania major recombinant N-terminal hexa-His tagged PTR1 expressed in Escherichia coli BL21(DE3) assessed as change in melting temperature at 50 uM at pH 4.7 by SYPRO orange dye based thermal shift assay. In short, it runs like this:
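Recombinant LmPTR1 from E. coli BL21(DE3) with pET-LmPTR1, Ni-NTA purified. Protein 5 μM in 50 mM sodium acetate pH 4.7 with SYPRO Orange (excitation 492, emission 610 nm); compound 50 μM from 1 mM DMSO stock; reference wells with DMSO only. Melt 25–85 °C at 1 °C per min; Tm from Boltzmann sigmoidal fit; triplicate; ΔTm compared by Kruskal-Wallis.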

Another test concerns the target T2, Pteridine reductase 1 (Leishmania major, UniProt Q01782).
T2 sequence (Q01782 whole entry): T1 sequence (whole entry)
The test is described as follows: Inhibition of Leishmania major recombinant N-terminal hexa-His tagged PTR1 catalytic activity expressed in Escherichia coli BL21(DE3) using biopterin as substrate measured for 60 sec in presence of NADPH by UV-visible spectrophotometric method relative to control. The method, boiled down: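 Spectrophotometric assay at 30 °C with purified recombinant LmPTR1 at 0.2 μM in 20 mM sodium citrate pH 4.7, with NADPH and biopterin cofactor/substrate. Compound added in 5% DMSO (v/v). NADPH consumption followed as the drop in absorbance at 340 nm over 60 s; triplicate. IC50 by non-linear regression over at least six inhibitor concentrations.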

In test [2] the target is T1, Pteridine reductase 1 (Leishmania major). The test is described as follows: Inhibition of Leishmania major recombinant N-terminal hexa-His tagged PTR1 catalytic activity expressed in Escherichia coli BL21(DE3) at 50 uM using biopterin as substrate measured for 60 sec in presence of NADPH by UV-visible spectrophotometric method relative to control.
Test [3] has the same target. The test is described as follows: Noncompetitive inhibition of Leishmania major recombinant N-terminal hexa-His tagged PTR1 catalytic activity expressed in Escherichia coli BL21(DE3) at 25 to 45 uM at pH 4.7 in presence of saturating concentration of biopterin and varying levels of NADPH by double-reciprocal plot analysis. The method, boiled down:
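Inhibition mode measured under the 340 nm kinetic conditions (0.2 μM LmPTR1, 20 mM sodium citrate pH 4.7, 30 °C, 60 s). Biopterin held at saturating 40 μM; NADPH varied over 5.0, 7.5, 10.0, 20.0 and 40.0 μM at two fixed inhibitor concentrations. Analysed by double-reciprocal plots; means of at least three experiments.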

Test [4] shares this target. The test is described as follows: Noncompetitive inhibition of Leishmania major recombinant N-terminal hexa-His tagged PTR1 catalytic activity expressed in Escherichia coli BL21(DE3) assessed as decrease in thermal shift stabilization at 50 uM at pH 4.7 in presence of varying levels of NADPH and constant biopterin substrate concentration by SYPRO orange dye based assay. The method, boiled down: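 Inhibition type probed by repeating the TSA screen (5 μM LmPTR1, 50 mM sodium acetate pH 4.7, SYPRO Orange, compound 50 μM) while varying NADPH at 0.0, 3.0, 6.25, 12.5 and 50 μM. Triplicate; ΔTm values compared by Kruskal-Wallis non-parametric ANOVA.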

For test [5] the target is unchanged. The test is described as follows: Effect on thermal stability of Leishmania major recombinant N-terminal hexa-His tagged PTR1 expressed in Escherichia coli BL21(DE3) by SYPRO orange dye based thermal shift assay. In short, it runs like this: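 Dose-response thermal stability run on Ni-NTA purified LmPTR1 (expressed from pET-LmPTR1 in E. coli BL21(DE3)) at 5 μM in 50 mM sodium acetate pH 4.7 with SYPRO Orange. Excitation 492 nm and emission 610 nm; ramp 25–85 °C, 1 °C per min. Tm taken from a Boltzmann sigmoidal fit against DMSO reference wells; done in triplicate.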

Take `O=C1NC(=O)/C(=C/c2ccc(Cl)c(Cl)c2)S1`: the ΔTm in test [1] worked out at 3.01 °C.

As to `O=C1NC(=O)/C(=C/c2cc(Cl)cc(Br)c2O)S1`, on Pteridine reductase 1, the IC50 is 44.7 µM. The inhibition entry in test [2], in test [3] and in test [4] was “Active” each time. Moreover, the thermal shift (ΔTm) in test [1] amounted to 11 °C. The Activity in test [5] is above 200 µM.

Consider `O=C1NC(=O)/C(=C/c2ccc(Cl)cc2Cl)S1`, for which, in test [1], the thermal shift (ΔTm) was above 1 °C.

As to `O=C1NC(=O)/C(=C/c2c(Cl)cccc2Cl)S1`, the ΔTm in test [1] is below 1 °C.

Turning to `O=C1NC(=O)/C(=C/c2cc(Cl)ccc2O)S1`, the 50% inhibitory concentration (IC50) on Pteridine reductase 1 was found to be 75.9 µM. Besides, in test [2], the inhibition result is “Active”. For the same compound, the shift in melting temperature (ΔTm) in test [1] was above 1 °C. In addition, the Activity in test [5] was above 200 µM.

On to `O=C1NC(=O)/C(=C/c2c(F)cccc2Br)S1`, for which, at Pteridine reductase 1, the IC50 was determined as 589 µM. In test [2], the inhibition came to 36%. For the same compound, the ΔTm in test [1] is 1.7 °C.

Regarding `COc1ccc(Br)c(/C=C2\SC(=O)NC2=O)c1`, in test [1], the thermal shift (ΔTm) is above 1 °C.

(Values after ChEMBL document CHEMBL3872217, “Structure-guided discovery of thiazolidine-2,4-dione derivatives as a novel class of Leishmania major pteridine reductase 1 inhibitors” (Eur J Med Chem, 2016).)
